Our source for the Kd values is BindingDB's records for doi:10.1021/jm00151a016 (1986).

For one assay, the target named is Vasopressin V2 receptor (Bos taurus, UniProt P48044). Briefly: ChEBML_214690. An excerpt:
Binding affinity against plasma membrane from bovine kidney inner medulla using [3H]AVP as a radioligand

Assay [1] has as its target Vasopressin V1a/V1b receptor (Rattus norvegicus, UniProt P30560+P48974). The assay is described as follows: Binding affinity against plasma membrane from rat liver using [3H]-AVP as a radioligand. In a few lines: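 Competition binding with [3H]AVP to plasma membranes, 30 min incubation; for rat liver membranes the standard medium included bacitracin (1 mg/mL). Apparent KD and slope factor b from weighted nonlinear least-squares fit of displacement curves to logistic curves; [3H]AVP parameters from direct binding. Mean ±SE of two experiments.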

Positions of bridges follow the written chain, without caps; N, C: chain ends. Non-standard residues stand in square brackets, D forms with d. Residues, ends and D or L forms follow the SMILES beside them. NMeA = CN[C@@H](C)C(=O)O; Sar = CNCC(=O)O

The term Kd denotes the concentration at which binding is half-saturated. Higher therefore signals weaker binding.

Vasopressin V2 receptor, sequence (P48044 whole entry): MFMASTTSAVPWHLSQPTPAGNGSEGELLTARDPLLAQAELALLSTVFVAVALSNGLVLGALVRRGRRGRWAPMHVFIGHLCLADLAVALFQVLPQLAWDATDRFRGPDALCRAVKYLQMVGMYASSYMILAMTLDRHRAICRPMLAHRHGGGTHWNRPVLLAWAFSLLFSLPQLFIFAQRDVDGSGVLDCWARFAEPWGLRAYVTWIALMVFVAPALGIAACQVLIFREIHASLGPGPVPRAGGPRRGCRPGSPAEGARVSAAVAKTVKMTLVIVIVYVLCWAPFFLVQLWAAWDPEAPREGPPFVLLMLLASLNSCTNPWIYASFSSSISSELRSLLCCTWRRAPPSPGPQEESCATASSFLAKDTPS
Vasopressin V1a/V1b receptor, sequence (P30560 whole entry): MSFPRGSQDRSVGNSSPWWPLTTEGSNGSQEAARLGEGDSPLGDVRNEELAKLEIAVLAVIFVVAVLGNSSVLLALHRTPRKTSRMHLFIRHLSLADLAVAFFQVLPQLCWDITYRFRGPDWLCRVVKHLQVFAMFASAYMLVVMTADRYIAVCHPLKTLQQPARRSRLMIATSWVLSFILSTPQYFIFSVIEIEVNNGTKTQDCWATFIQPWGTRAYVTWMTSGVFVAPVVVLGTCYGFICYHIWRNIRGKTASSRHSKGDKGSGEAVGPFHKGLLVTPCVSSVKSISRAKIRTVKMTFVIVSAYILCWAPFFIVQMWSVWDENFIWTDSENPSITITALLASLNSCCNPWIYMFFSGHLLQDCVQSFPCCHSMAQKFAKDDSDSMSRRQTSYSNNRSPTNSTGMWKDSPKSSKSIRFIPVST
Vasopressin V1a/V1b receptor, sequence (P48974 whole entry): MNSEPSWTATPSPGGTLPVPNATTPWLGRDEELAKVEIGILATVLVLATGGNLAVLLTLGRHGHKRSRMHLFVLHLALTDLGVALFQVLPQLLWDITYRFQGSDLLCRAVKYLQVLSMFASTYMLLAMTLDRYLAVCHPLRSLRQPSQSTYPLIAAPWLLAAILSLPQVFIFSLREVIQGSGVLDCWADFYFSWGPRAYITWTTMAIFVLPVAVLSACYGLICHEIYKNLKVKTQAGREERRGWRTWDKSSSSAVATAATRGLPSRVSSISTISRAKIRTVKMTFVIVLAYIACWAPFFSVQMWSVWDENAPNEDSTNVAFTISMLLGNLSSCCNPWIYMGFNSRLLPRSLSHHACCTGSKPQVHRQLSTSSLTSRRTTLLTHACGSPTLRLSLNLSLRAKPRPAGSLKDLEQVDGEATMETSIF

As to `CC(C)[C@H]1NC(=O)[C@H](Cc2ccccc2)NC(=O)[C@@H](Cc2ccc(O)cc2)NC(=O)CCSSC[C@@H](C(=O)N(C)[C@@H](C)C(=O)N[C@@H](CCCN=C(N)N)C(=O)NCC(N)=O)NC(=O)[C@H](CC(N)=O)NC1=O`, the Kd at Vasopressin V2 receptor is 0.0094 µM.

In the case of `C[C@@H](C(=O)N[C@@H](CCCN=C(N)N)C(=O)NCC(N)=O)N(C)C(=O)[C@@H]1CSSC[C@H](N)C(=O)N[C@@H](Cc2ccccc2)C(=O)N[C@@H](Cc2ccccc2)C(=O)N[C@@H](CCC(N)=O)C(=O)N[C@@H](CC(N)=O)C(=O)N1` (H-CFFQNC[NMeA]RG-NH2; disulfide 1-6), the Kd in assay [1] turned out to be 0.11 µM. Take `CC(C)[C@@H]1NC(=O)[C@H](Cc2ccccc2)NC(=O)[C@H](Cc2ccc(O)cc2)NC(=O)[C@@H](N)CSSC[C@@H](C(=O)N(C)CC(=O)N[C@@H](CCCNC(=N)N)C(=O)NCC(N)=O)NC(=O)[C@H](CC(N)=O)NC1=O` (H-CYFVNC[Sar]RG-NH2; disulfide 1-6): the Kd on Vasopressin V2 receptor was determined as 0.0094 µM; in assay [1], 0.11 µM.
